{"source": "paper PMC8247328", "about": "(British Journal of Clinical Pharmacology, 2020)", "key": {"[1]": {"tested_on": "mitochondrial function in the visual cortex", "assay": "31P-MRS of the visual cortex before, during and after visual stimulation", "assay_type": "in vivo, human", "conditions": "Part 2, 25 mg s.c. once daily 28 d", "summary_of_the_method": "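At 3 T, a 6-cm 31P transmit/receive surface coil was placed over the visual cortex, positioned using a 10-mm water sphere on 1H images. Adiabatic pulse-acquire (TR 2 s, flip 90°) FIDs were collected for 4 min at rest (128 averages), 8 min during visual activation (256) and 8 min after (256). Time-domain fitting with prior knowledge gave PCr/ATP, Pi/PCr, Pi/ATP and pH. Scans ran on day −1 and 1.5 h post-dose on day 27; mixed-model ANCOVA used baseline as covariate.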"}, "[2]": {"tested_on": "peripheral blood mononuclear cells (PBMCs)", "assay": "Mitochondrial membrane potential of PBMCs", "assay_type": "in vivo, human", "conditions": "for Mitochondrial membrane potential (Delta psi), contrast vs placebo (95% CI) / Percentage of dysfunctional PMBCs, contrast vs placebo (95% CI): ANCOVA; for Mitochondrial membrane potential (Delta psi), LS mean: PBMCs", "summary_of_the_method": "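Live PBMCs were stained with JC-1 and read by flow cytometry, FL-2 for healthy and FL-1 for dysfunctional mitochondria. A fraction of cells was treated with CCCP as uncoupled positive control, and ΔΨm was calculated from FL2/FL1 ratios ×100. Blood was drawn 1 h before dosing on day 1 and 1.5 h after the final dose on day 7 (Part 1), and 1.5 h post-dose on day 27 (Part 2). Analysis was mixed-model ANCOVA with baseline as covariate.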"}, "PBMCs": {"tested_on": "PBMCs", "assay_type": "cell-based, human", "conditions": "Part 2; 25 mg s.c. once daily; after 27 days"}, "[3]": {"tested_on": "patients with early stage HD", "assay": "Safety: treatment-emergent adverse events, laboratory, vital signs, ECG", "assay_type": "in vivo, human", "summary_of_the_method": "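The trial was randomized and placebo-controlled in early HD. Part 1 gave 5, 15 or 25 mg subcutaneously once daily for 7 days (6 active, 2 placebo per cohort). Part 2 re-randomized patients 12:12 to 28 days. Adverse events, vitals, laboratory, ECG and physical examination were recorded on clinic days and at home visits (days 7, 14, 21 in Part 2). Plasma histamine was sampled 15 and 30 min post-dose.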"}, "[4]": {"conditions": "Part 1, 5 mg s.c. once daily 7 d"}, "[5]": {"conditions": "Part 1, 5 mg s.c. once daily 7 d, n=6, day 7, 1.5 h post dose"}, "[6]": {"conditions": "Part 1, 15 mg s.c. once daily 7 d"}, "[7]": {"conditions": "Part 1, 25 mg s.c. once daily 7 d"}, "[8]": {"conditions": "Part 2, 25 mg s.c. once daily 28 d"}, "[9]": {"conditions": "Part 2, 25 mg s.c. once daily 28 d, n=11, day 27, 1.5 h post dose"}}, "note": "Where a SMILES comes first, the peptide text is derived from it. [ ]: non-standard residue; d: D form."}
{"smiles": "N=C(N)NCCC[C@@H](NC(=O)[C@@H](N)Cc1ccccc1)C(=O)N[C@@H](Cc1ccccc1)C(=O)N[C@@H](CCCCN)C(N)=O", "note": "[SBT‐020, H‐Phe‐D‐Arg‐Phe‐Lys‐NH2] (H-F[dR]FK-NH2)", "values": [{"measurement": "Pi/PCr after visual stimulation (central 31P‐MRS), contrast vs placebo (95% CI)", "setting": "[1]; ANCOVA", "result": "0.02 (−0.02, 0.06) P = .32"}, {"measurement": "Pi/PCr before visual stimulation (central 31P‐MRS), contrast vs placebo (95% CI)", "setting": "[1]; ANCOVA", "result": "0.0007 (−0.02, 0.02) P = .93"}, {"measurement": "Pi/PCr during visual stimulation (central 31P‐MRS), contrast vs placebo (95% CI)", "setting": "[1]; ANCOVA", "result": "0.004 (−0.03, 0.03) P = .81"}, {"measurement": "PCr/ATP after visual stimulation (central 31P‐MRS), LS mean", "setting": "[1]; n=11, day 27", "result": 0.9}, {"measurement": "PCr/ATP before visual stimulation (central 31P‐MRS), LS mean", "setting": "[1]; n=11, day 27", "result": 0.8}, {"measurement": "PCr/ATP during visual stimulation (central 31P‐MRS), LS mean", "setting": "[1]; n=11, day 27", "result": 0.8}, {"measurement": "PCr/ATP during‐after visual stimulation (central 31P‐MRS), LS mean", "setting": "[1]; n=11, day 27", "result": "−0.05"}, {"measurement": "PCr/ATP during‐before visual stimulation (central 31P‐MRS), LS mean", "setting": "[1]; n=11, day 27", "result": "−0.03"}, {"measurement": "Pi/ATP after visual stimulation (central 31P‐MRS), LS mean", "setting": "[1]; n=11, day 27", "result": 0.2}, {"measurement": "Pi/ATP before visual stimulation (central 31P‐MRS), LS mean", "setting": "[1]; n=11, day 27", "result": 0.2}, {"measurement": "Pi/ATP during visual stimulation (central 31P‐MRS), LS mean", "setting": "[1]; n=11, day 27", "result": 0.2}, {"measurement": "Pi/ATP during‐after visual stimulation (central 31P‐MRS), LS mean", "setting": "[1]; n=11, day 27", "result": "−0.02"}, {"measurement": "Pi/ATP during‐before visual stimulation (central 31P‐MRS), LS mean", "setting": "[1]; n=11, day 27", "result": "−0.01"}, {"measurement": "Pi/PCr after visual stimulation (central 31P‐MRS), LS mean", "setting": "[1]; n=11, day 27", "result": 0.2}, {"measurement": "Pi/PCr before visual stimulation (central 31P‐MRS), LS mean", "setting": "[1]; n=11, day 27", "result": 0.2}, {"measurement": "Pi/PCr during visual stimulation (central 31P‐MRS), LS mean", "setting": "[1]; n=11, day 27", "result": 0.2}, {"measurement": "Pi/PCr during‐after visual stimulation (central 31P‐MRS), LS mean", "setting": "[1]; n=11, day 27", "result": "−0.005"}, {"measurement": "Pi/PCr during‐before visual stimulation (central 31P‐MRS), LS mean", "setting": "[1]; n=11, day 27", "result": "−0.006"}, {"measurement": "Mitochondrial membrane potential (Delta psi), contrast vs placebo (95% CI)", "setting": "[2]; [4]", "result": "263.528 (−1151.3, 1678.31) P = .7001"}, {"measurement": "Percentage of dysfunctional PMBCs, contrast vs placebo (95% CI)", "setting": "[2]; [4]", "result": "−1.980 (−3.819, −0.141) P = .0363%"}, {"measurement": "Percentage of dysfunctional PMBCs, LS mean", "setting": "[2]; [5]", "result": 3.82, "unit": "%"}, {"measurement": "Mitochondrial membrane potential (Delta psi), LS mean", "setting": "[2]; [5]", "result": 3162.27}, {"measurement": "Mitochondrial membrane potential (Delta psi), contrast vs placebo (95% CI)", "setting": "[2]; [6]", "result": "−16.375 (−1411.2, 1378.48) P = .9806"}, {"measurement": "Percentage of dysfunctional PMBCs, contrast vs placebo (95% CI)", "setting": "[2]; [6]", "result": "−3.002 (−4.980, −1.025) P = .0051%"}, {"measurement": "Percentage of dysfunctional PMBCs, LS mean", "setting": "[2]; Part 1, 15 mg s.c. once daily 7 d, n=6, day 7, 1.5 h post dose", "result": 2.80, "unit": "%"}, {"measurement": "Mitochondrial membrane potential (Delta psi), contrast vs placebo (95% CI)", "setting": "[2]; [7]", "result": "1513.21 (114.067, 2912.36) P = .0356"}, {"measurement": "Percentage of dysfunctional PMBCs, contrast vs placebo (95% CI)", "setting": "[2]; [7]", "result": "−2.052 (−3.894, −0.210) P = .0310%"}, {"measurement": "Percentage of dysfunctional PMBCs, LS mean", "setting": "[2]; Part 1, 25 mg s.c. once daily 7 d, n=6, day 7, 1.5 h post dose", "result": 3.75, "unit": "%"}, {"measurement": "Mean percentage of dysfunctional PBMCs after 7 days of treatment", "setting": "[2]; Part 1, 5‐mg cohort, baseline mean 3.2", "result": 3.4, "unit": "%"}, {"measurement": "Mean ∆Ψm after 7 days of treatment", "setting": "[2]; Part 1, 5‐mg cohort, baseline mean 2956", "result": 2948}, {"measurement": "Mean percentage of dysfunctional PBMCs after 7 days of treatment", "setting": "[2]; Part 1, 15‐mg cohort, baseline mean 4.3", "result": 3.8, "unit": "%"}, {"measurement": "Mean ∆Ψm after 7 days of treatment", "setting": "[2]; Part 1, 15‐mg cohort, baseline mean 3,316", "result": "3,282"}, {"measurement": "Mean percentage of dysfunctional PBMCs after 7 days of treatment", "setting": "[2]; Part 1, 25‐mg cohort, baseline mean 3.2", "result": 3.4, "unit": "%"}, {"measurement": "Mean ∆Ψm after 7 days of treatment", "setting": "[2]; Part 1, 25‐mg cohort, baseline mean 3715", "result": 5279}, {"measurement": "Mitochondrial membrane potential (Delta psi), contrast vs placebo (95% CI)", "setting": "[2]; [8]", "result": "1065.4 (−495.2, 2626.0) P = .17"}, {"measurement": "Percentage of dysfunctional PMBCs, contrast vs placebo (95% CI)", "setting": "[2]; [8]", "result": "−0.75 (−3.93, 2.42) P = .62%"}, {"measurement": "Percentage of dysfunctional PMBCs, LS mean", "setting": "[2]; [9]", "result": 4.08, "unit": "%"}, {"measurement": "Mitochondrial membrane potential (Delta psi), LS mean", "setting": "[2]; [9]", "result": 4090.47}, {"measurement": "Mean percentage of dysfunctional PBMCs after 28 days of treatment", "setting": "[2]; Part 2, active group 25 mg, baseline mean 4.6", "result": 4.2, "unit": "%"}, {"measurement": "Mean ∆Ψm after 28 days of treatment", "setting": "[2]; Part 2, active group 25 mg, baseline mean 3770", "result": 4124}, {"measurement": "Effect on ∆Ψm values and half maximal inhibitory concentration values for carvedilol and verapamil", "setting": "PBMCs", "result": "no effect"}, {"measurement": "Overall safety", "setting": "[3]; 5, 15, 25 mg s.c. once daily 7 d and 25 mg 28 d", "result": "safe in all dose levels"}, {"measurement": "Plasma histamine levels", "setting": "[3]; 15 and 30 minutes after administration", "result": "not elevated"}, {"measurement": "Severity of injection site reactions", "setting": "[3]; Parts 1 and 2, developed within a few minutes of dosing, resolved within the hour", "result": "mild"}]}
